Test results published in ChEMBL document CHEMBL2151038, “Synthesis, characterization and biological evaluation of some novel 2,4-thiazolidinediones as potential cytotoxic, antimicrobial and antihyperglycemic agents” (Bioorg Med Chem Lett, 2012).
Converted amounts (≈) assume the structure as drawn.

What was measured:
Rattus norvegicus [1] = assay: Antihyperglycemic activity in po dosed streptozotocin-induced type 2 diabetic Wistar albino rat assessed as reduction in plasma glucose level by glucometer; assay type: functional, organism-based
How it was run: (§1)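 Wistar albino rats of either sex, 150–200 g, fasted 16 h. Diabetes induced by nicotinamide 150 mg/kg, then STZ 65 mg/kg in citrate buffer pH 4.5. Glucose confirmed after 48 h. Groups of six. Oral dosing as 0.25% sodium CMC suspension at 10, 30 or 50 mg/kg. Rosiglitazone was the reference. Retro-orbital plasma glucose measured by glucometer before dosing and at 1, 2, 4, 6, 8, 12 and 24 h. Results as mean ± SEM, compared by ANOVA, t-test and Dunnett's test.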

Rattus norvegicus [2] = assay: Antihyperglycemic activity in streptozotocin-induced type 2 diabetic Wistar albino rat assessed as reduction in plasma glucose level at 10 mg/kg, po by glucometer; assay type: functional; how it was run: as §1
Bacillus subtilis = assay: Antibacterial activity against Bacillus subtilis NCIM 2063 after 24 hrs by NCCLS agar well diffusion method; assay type: functional; conditions: NCIM 2063, 24 h
How it was run: (§2)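 Nutrient agar seeded with 0.1 mL bacterial suspension (10⁵ CFU/mL in 0.85% saline). 6 mm wells filled with 0.1 mL compound. Plates in triplicate, 37 ± 0.5 °C for 24 h. MIC = lowest concentration giving complete growth inhibition.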

Artemia salina = assay: Cytotoxicity in brine shrimps larvae assessed as mortality after 24 hrs; assay type: functional; conditions: read-out: ED50 (the source's name)
How it was run: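 Artemia salina nauplii hatched 38 h under constant aeration in sterile brine (sea salt 38 g/L, pH 8.5 with 1 N NaOH). Ten nauplii per vial were exposed to a range of compound concentrations at 37 °C for 24 h under incandescent light, alongside vehicle-treated controls. Survivors were counted, % lethality was taken from mean survivors versus control, and ED50 came from probit analysis.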

Aspergillus niger = assay: Antifungal activity against Aspergillus niger NCIM 548 after 48 hrs by NCCLS agar well diffusion method; assay type: functional; conditions: NCIM 548, 48 h
How it was run: (§3)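 Spore suspensions in sterile distilled water adjusted to 10⁶ CFU/mL, 0.1 mL spread on potato-dextrose agar. 6 mm wells received 0.1 mL compound in 1% DMSO (final 16–512 µg/mL). Controls: 1% DMSO and ketoconazole (16 µg/mL). Triplicate plates, 48 h at 28 ± 0.2 °C. MIC = lowest concentration completely inhibiting growth.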

Pseudomonas aeruginosa = assay: Antibacterial activity against Pseudomonas aeruginosa NCIM 2036 after 24 hrs by NCCLS agar well diffusion method; assay type: functional; conditions: NCIM 2036, 24 h; how it was run: as §2
[3] = Toxicity in mouse assessed as changes in vital functions; assay type: organism-based; conditions: in vivo
Penicillium chrysogenum = assay: Antifungal activity against Penicillium chrysogenum NCIM 738 after 48 hrs by NCCLS agar well diffusion method; assay type: functional; conditions: NCIM 738, 48 h; how it was run: as §3
Staphylococcus aureus = assay: Antibacterial activity against Staphylococcus aureus NCIM 2079 after 24 hrs by NCCLS agar well diffusion method; assay type: functional; conditions: NCIM 2079, 24 h; how it was run: as §2
Bacillus pumilus = assay: Antibacterial activity against Bacillus pumilus NCIM 2327 after 24 hrs by NCCLS agar well diffusion method; assay type: functional; conditions: NCIM 2327, 24 h; how it was run: as §2
Candida albicans = assay: Antifungal activity against Candida albicans NCIM 3102 after 48 hrs by NCCLS agar well diffusion method; assay type: functional; conditions: NCIM 3102, 48 h; how it was run: as §3
Micrococcus luteus = assay: Antibacterial activity against Micrococcus luteus NCIM 2155 after 24 hrs by NCCLS agar well diffusion method; assay type: functional; conditions: NCIM 2155, 24 h; how it was run: as §2
Rattus norvegicus [4] = assay: Antihyperglycemic activity in streptozotocin-induced type 2 diabetic Wistar albino rat assessed as reduction in plasma glucose level at 30 mg/kg, po by glucometer; assay type: functional; how it was run: as §1
Aspergillus oryzae = assay: Antifungal activity against Aspergillus oryzae NCIM 643 after 48 hrs by NCCLS agar well diffusion method; assay type: functional; conditions: NCIM 643, 48 h; how it was run: as §3
Proteus vulgaris = assay: Antibacterial activity against Proteus vulgaris NCIM 2813 after 24 hrs by NCCLS agar well diffusion method; assay type: functional; conditions: NCIM 2813, 24 h; how it was run: as §2
Rattus norvegicus [5] = assay: Antihyperglycemic activity in streptozotocin-induced type 2 diabetic Wistar albino rat assessed as reduction in plasma glucose level at 50 mg/kg, po by glucometer; assay type: functional; how it was run: as §1
Escherichia coli = assay: Antibacterial activity against Escherichia coli NCIM 2065 after 24 hrs by NCCLS agar well diffusion method; assay type: functional; conditions: NCIM 2065, 24 h; how it was run: as §2
Klebsiella pneumoniae = assay: Antibacterial activity against Klebsiella pneumoniae NCIM 5082 after 24 hrs by NCCLS agar well diffusion method; assay type: functional; conditions: NCIM 5082, 24 h; how it was run: as §2

Structure (SMILES)	Activity (Rattus norvegicus [1])	Activity (Rattus norvegicus [2]) [mg/dL]	MIC (Bacillus subtilis) [µg/mL]	EC50 (Artemia salina) [µg/mL]	MIC (Aspergillus niger) [µg/mL]	MIC (Pseudomonas aeruginosa) [µg/mL]	MTD [3] [mg/kg]	MIC (Penicillium chrysogenum) [µg/mL]	MIC (Staphylococcus aureus) [µg/mL]	MIC (Bacillus pumilus) [µg/mL]	MIC (Candida albicans) [µg/mL]	MIC (Micrococcus luteus) [µg/mL]	Activity (Rattus norvegicus [4]) [mg/dL]	MIC (Aspergillus oryzae) [µg/mL]	MIC (Proteus vulgaris) [µg/mL]	Activity (Rattus norvegicus [5]) [mg/dL]	MIC (Escherichia coli) [µg/mL]	MIC (Klebsiella pneumoniae) [µg/mL]
O=C1NC(=O)/C(=C/c2ccc(/C=C/C(=O)c3cccc([N+](=O)[O-])c3)cc2)S1	Dose-dependent effect	11.18	256 (≈ 673 µM)	56.1 (≈ 147 µM)	256 (≈ 673 µM)	128 (≈ 337 µM)	2000	256 (≈ 673 µM)	128 (≈ 337 µM)	256 (≈ 673 µM)	512 (≈ 1350 µM)	256 (≈ 673 µM)	14.72	128 (≈ 337 µM)	512 (≈ 1350 µM)	16.56	128 (≈ 337 µM)	256 (≈ 673 µM)
COc1ccc(C(=O)/C=C/c2ccc(/C=C3\SC(=O)NC3=O)cc2)cc1	Dose-dependent effect	33.88	64 (≈ 175 µM)	16.2 (≈ 44.4 µM)	128 (≈ 350 µM)	64 (≈ 175 µM)	2000	128 (≈ 350 µM)	32 (≈ 87.6 µM)	64 (≈ 175 µM)	128 (≈ 350 µM)	64 (≈ 175 µM)	37.04	128 (≈ 350 µM)	64 (≈ 175 µM)	48.71	32 (≈ 87.6 µM)	64 (≈ 175 µM)
O=C1NC(=O)/C(=C/c2ccc(/C=C/C(=O)c3ccc(Cl)cc3)cc2)S1	Dose-dependent effect	26.74	32 (≈ 86.5 µM)	12.1 (≈ 32.6 µM)	64 (≈ 173 µM)	32 (≈ 86.5 µM)	2000	64 (≈ 173 µM)	32 (≈ 86.5 µM)	16 (≈ 43.3 µM)	64 (≈ 173 µM)	64 (≈ 173 µM)	32.38	64 (≈ 173 µM)	32 (≈ 86.5 µM)	36.17	32 (≈ 86.5 µM)	16 (≈ 43.3 µM)
O=C1NC(=O)/C(=C/c2ccc(/C=C/C(=O)c3cc(OCc4ccccc4)cc(OCc4ccccc4)c3)cc2)S1	Dose-dependent effect	21.76	16 (≈ 29.2 µM)	26.8 (≈ 49 µM)	16 (≈ 29.2 µM)	16 (≈ 29.2 µM)	2000	16 (≈ 29.2 µM)	16 (≈ 29.2 µM)	16 (≈ 29.2 µM)	16 (≈ 29.2 µM)	16 (≈ 29.2 µM)	26.87	16 (≈ 29.2 µM)	32 (≈ 58.4 µM)	30.12	32 (≈ 58.4 µM)	16 (≈ 29.2 µM)
O=C1NC(=O)/C(=C/c2ccc(/C=C/C(=O)c3ccccn3)cc2)S1	Dose-dependent effect	22.78	128 (≈ 381 µM)	30.3 (≈ 90 µM)	64 (≈ 190 µM)	128 (≈ 381 µM)	2000	128 (≈ 381 µM)	64 (≈ 190 µM)	64 (≈ 190 µM)	64 (≈ 190 µM)	32 (≈ 95.1 µM)	34.68	64 (≈ 190 µM)	64 (≈ 190 µM)	43.72	64 (≈ 190 µM)	64 (≈ 190 µM)
O=C1NC(=O)/C(=C/c2ccc(/C=C/C(=O)c3ccc(O)cc3)cc2)S1	Dose-dependent effect	21.83	256 (≈ 729 µM)	36.2 (≈ 103 µM)	256 (≈ 729 µM)	512 (≈ 1460 µM)	2000	512 (≈ 1460 µM)	128 (≈ 364 µM)	128 (≈ 364 µM)	512 (≈ 1460 µM)	256 (≈ 729 µM)	30.21	256 (≈ 729 µM)	512 (≈ 1460 µM)	37.12	128 (≈ 364 µM)	128 (≈ 364 µM)
Nc1cccc(C(=O)/C=C/c2ccc(/C=C3\SC(=O)NC3=O)cc2)c1	Dose-dependent effect	12.14	256 (≈ 731 µM)	33.2 (≈ 94.7 µM)	64 (≈ 183 µM)	128 (≈ 365 µM)	2000	256 (≈ 731 µM)	256 (≈ 731 µM)	256 (≈ 731 µM)	256 (≈ 731 µM)	256 (≈ 731 µM)	15.36	128 (≈ 365 µM)	256 (≈ 731 µM)	21.66	64 (≈ 183 µM)	256 (≈ 731 µM)
O=C1NC(=O)/C(=C/c2ccc(/C=C/C(=O)c3cccc(F)c3)cc2)S1	Dose-dependent effect	12.08	32 (≈ 90.6 µM)	9.28 (≈ 26.3 µM)	64 (≈ 181 µM)	32 (≈ 90.6 µM)	2000	64 (≈ 181 µM)	32 (≈ 90.6 µM)	32 (≈ 90.6 µM)	64 (≈ 181 µM)	64 (≈ 181 µM)	16.87	64 (≈ 181 µM)	64 (≈ 181 µM)	20.66	32 (≈ 90.6 µM)	32 (≈ 90.6 µM)
Cc1cccc(C(=O)/C=C/c2ccc(/C=C3\SC(=O)NC3=O)cc2)c1O	Dose-dependent effect	36.76	64 (≈ 175 µM)	33.1 (≈ 90.6 µM)	128 (≈ 350 µM)	64 (≈ 175 µM)	2000	256 (≈ 701 µM)	128 (≈ 350 µM)	128 (≈ 350 µM)	64 (≈ 175 µM)	512 (≈ 1400 µM)	43.14	128 (≈ 350 µM)	32 (≈ 87.6 µM)	49.99	64 (≈ 175 µM)	64 (≈ 175 µM)
Cc1ccc(O)c(C(=O)/C=C/c2ccc(/C=C3\SC(=O)NC3=O)cc2)c1	Dose-dependent effect	31.76	128 (≈ 350 µM)	39.4 (≈ 108 µM)	128 (≈ 350 µM)	256 (≈ 701 µM)	2000	64 (≈ 175 µM)	256 (≈ 701 µM)	256 (≈ 701 µM)	128 (≈ 350 µM)	512 (≈ 1400 µM)	37.03	64 (≈ 175 µM)	512 (≈ 1400 µM)	42.13	128 (≈ 350 µM)	128 (≈ 350 µM)
O=C1NC(=O)/C(=C/c2ccc(/C=C/C(=O)c3cccc(Cl)c3)cc2)S1	Dose-dependent effect	11.71	64 (≈ 173 µM)	24.8 (≈ 67.1 µM)	64 (≈ 173 µM)	32 (≈ 86.5 µM)	2000	64 (≈ 173 µM)	64 (≈ 173 µM)	64 (≈ 173 µM)	128 (≈ 346 µM)	64 (≈ 173 µM)	15.42	64 (≈ 173 µM)	32 (≈ 86.5 µM)	21.83	64 (≈ 173 µM)	64 (≈ 173 µM)
O=C1NC(=O)/C(=C/c2ccc(/C=C/C(=O)c3ccc4c(c3)Cc3ccccc3-4)cc2)S1	Dose-dependent effect	39.83	256 (≈ 604 µM)	39.7 (≈ 93.6 µM)	256 (≈ 604 µM)	128 (≈ 302 µM)	2000	512 (≈ 1210 µM)	256 (≈ 604 µM)	256 (≈ 604 µM)	256 (≈ 604 µM)	512 (≈ 1210 µM)	44.62	256 (≈ 604 µM)	512 (≈ 1210 µM)	52.81	128 (≈ 302 µM)	256 (≈ 604 µM)
